Measured values reported in ChEMBL document CHEMBL2331117 (J Med Chem, 2013).
Calls of active or inactive are those of the source. The calls are words filed in the database; no cut-off is given here.

What was measured:
[1] = Volume of distribution at steady state in CD rat at 3 mg/kg, iv; type: ADME, organism-based; set-up: dose 3 mg/kg, route intravenous; details: in vivo, read-out: Vdss
[2] = test system: Mus musculus; experiment: In vivo inhibition of mTORC2-mediated phosphorylation of AKT at […] in human MCF7 cells xenografted into athymic nude mouse at 100 mg/kg, po after 1 hr by Western blotting analysis relative to control; type: functional; details: MCF7, 1 h
Summary of the method: (§1)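 MCF-7 cells (DMEM, 10% FBS) were implanted subcutaneously at 5 × 10^6 cells in 50% cold HBSS/50% growth-factor-reduced matrigel into the hindflank of 5−8 week old female nude mice. At tumor size 40−150 mg, mice received a single oral dose of 100 mg/kg. Tumor lysates were pooled per group. Phospho-AKT (S473, T308), p70S6K (T389), S6 (S240/244) and 4E-BP1 (T37/46) were measured by Western blot normalized to α-tubulin.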

[3] = target: Receptor-type tyrosine-protein kinase FLT3 (Homo sapiens, UniProt P36888); experiment: Inhibition of FLT3 (unknown origin)
[4] = target: RAC-alpha serine/threonine-protein kinase (Homo sapiens, UniProt P31749); experiment: Inhibition of AKT1 (unknown origin)
Sequence of RAC-alpha serine/threonine-protein kinase (P31749 whole entry, canonical isoform): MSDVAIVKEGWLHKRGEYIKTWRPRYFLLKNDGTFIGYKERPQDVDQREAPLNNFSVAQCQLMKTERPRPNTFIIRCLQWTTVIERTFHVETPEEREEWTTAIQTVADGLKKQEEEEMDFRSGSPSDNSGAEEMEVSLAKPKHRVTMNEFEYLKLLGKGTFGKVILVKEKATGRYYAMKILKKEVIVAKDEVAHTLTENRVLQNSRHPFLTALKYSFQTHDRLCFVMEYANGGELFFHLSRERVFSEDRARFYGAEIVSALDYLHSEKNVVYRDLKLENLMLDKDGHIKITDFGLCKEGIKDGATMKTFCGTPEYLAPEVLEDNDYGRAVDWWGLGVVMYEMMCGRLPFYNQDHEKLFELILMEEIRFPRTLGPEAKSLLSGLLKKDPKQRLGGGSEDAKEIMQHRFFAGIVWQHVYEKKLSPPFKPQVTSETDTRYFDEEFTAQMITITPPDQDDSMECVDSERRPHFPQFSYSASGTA

[5] = target: Phosphatidylinositol 4,5-bisphosphate 3-kinase catalytic subunit beta isoform (Homo sapiens, UniProt P42338); experiment: Inhibition of PI3Kbeta (unknown origin)
Sequence of Phosphatidylinositol 4,5-bisphosphate 3-kinase catalytic subunit beta isoform (P42338 whole entry, canonical isoform): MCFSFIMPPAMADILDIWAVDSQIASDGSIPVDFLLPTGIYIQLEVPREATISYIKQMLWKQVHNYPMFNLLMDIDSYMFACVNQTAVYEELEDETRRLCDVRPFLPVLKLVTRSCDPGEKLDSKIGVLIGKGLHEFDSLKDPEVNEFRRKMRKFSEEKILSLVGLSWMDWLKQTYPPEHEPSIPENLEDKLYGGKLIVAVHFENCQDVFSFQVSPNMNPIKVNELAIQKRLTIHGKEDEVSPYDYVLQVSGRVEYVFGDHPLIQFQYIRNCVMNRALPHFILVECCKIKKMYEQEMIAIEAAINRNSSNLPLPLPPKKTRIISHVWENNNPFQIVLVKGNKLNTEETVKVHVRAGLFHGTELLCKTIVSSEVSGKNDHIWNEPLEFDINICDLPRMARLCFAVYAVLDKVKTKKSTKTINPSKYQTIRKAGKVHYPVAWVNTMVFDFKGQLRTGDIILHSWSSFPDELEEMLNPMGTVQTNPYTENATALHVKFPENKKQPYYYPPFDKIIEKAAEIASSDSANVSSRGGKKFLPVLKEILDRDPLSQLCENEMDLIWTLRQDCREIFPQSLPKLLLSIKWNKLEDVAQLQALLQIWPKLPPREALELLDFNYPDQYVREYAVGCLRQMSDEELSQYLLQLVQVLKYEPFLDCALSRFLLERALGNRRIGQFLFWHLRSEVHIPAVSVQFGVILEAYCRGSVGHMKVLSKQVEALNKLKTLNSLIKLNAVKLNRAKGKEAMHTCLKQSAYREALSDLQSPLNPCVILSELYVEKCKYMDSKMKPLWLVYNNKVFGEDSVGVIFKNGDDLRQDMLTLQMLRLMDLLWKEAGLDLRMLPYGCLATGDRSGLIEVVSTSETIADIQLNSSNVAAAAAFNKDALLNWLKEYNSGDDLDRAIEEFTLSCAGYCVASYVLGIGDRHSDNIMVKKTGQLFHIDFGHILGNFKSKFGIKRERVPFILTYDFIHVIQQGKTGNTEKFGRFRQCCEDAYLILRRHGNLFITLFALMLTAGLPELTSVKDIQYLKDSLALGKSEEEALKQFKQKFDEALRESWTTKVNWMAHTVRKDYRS

[6] = target: T1, Phosphatidylinositol 4,5-bisphosphate 3-kinase catalytic subunit alpha isoform (Homo sapiens, UniProt P42336); experiment: Inhibition of PI3Kalpha (unknown origin)
T1 sequence (P42336 whole entry, canonical isoform): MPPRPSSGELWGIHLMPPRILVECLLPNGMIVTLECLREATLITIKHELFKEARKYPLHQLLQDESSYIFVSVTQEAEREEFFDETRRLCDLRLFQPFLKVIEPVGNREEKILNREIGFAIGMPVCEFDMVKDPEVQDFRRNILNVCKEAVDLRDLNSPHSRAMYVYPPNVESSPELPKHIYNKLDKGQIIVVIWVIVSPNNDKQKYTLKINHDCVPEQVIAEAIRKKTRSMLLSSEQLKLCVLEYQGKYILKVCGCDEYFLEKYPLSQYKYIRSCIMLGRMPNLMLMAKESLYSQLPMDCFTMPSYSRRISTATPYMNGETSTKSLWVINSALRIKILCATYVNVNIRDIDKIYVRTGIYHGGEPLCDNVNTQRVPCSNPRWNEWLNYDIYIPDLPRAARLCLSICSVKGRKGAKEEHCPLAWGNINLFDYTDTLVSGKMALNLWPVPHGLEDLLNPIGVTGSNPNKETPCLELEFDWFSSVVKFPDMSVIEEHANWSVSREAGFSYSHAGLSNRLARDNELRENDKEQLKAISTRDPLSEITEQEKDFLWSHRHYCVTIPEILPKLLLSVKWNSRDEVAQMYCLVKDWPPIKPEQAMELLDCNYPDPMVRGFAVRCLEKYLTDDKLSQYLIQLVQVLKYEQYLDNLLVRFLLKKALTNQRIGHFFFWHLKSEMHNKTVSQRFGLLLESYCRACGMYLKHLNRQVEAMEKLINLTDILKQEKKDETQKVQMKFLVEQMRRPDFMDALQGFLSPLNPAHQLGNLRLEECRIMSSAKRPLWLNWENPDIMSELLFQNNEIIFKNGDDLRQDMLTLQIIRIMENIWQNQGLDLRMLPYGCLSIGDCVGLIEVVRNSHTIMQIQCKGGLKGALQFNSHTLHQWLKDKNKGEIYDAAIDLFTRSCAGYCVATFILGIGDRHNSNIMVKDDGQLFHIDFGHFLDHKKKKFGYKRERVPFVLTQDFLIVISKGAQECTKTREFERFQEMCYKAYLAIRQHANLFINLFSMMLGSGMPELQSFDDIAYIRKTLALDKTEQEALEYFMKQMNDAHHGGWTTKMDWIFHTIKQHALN
Summary of the method: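 PI3Kα activity was read as the percentage of ATP consumed, by luciferase–luciferin chemiluminescence (Kinase-Glo). The reaction ran about 2 h at ambient temperature, with ATP consumption kept to 40–60%. Values are the mean of n ≥ 2.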

[7] = target: Proto-oncogene tyrosine-protein kinase Src (Homo sapiens, UniProt P12931); experiment: Inhibition of SRC (unknown origin)
[8] = target: T1, Phosphatidylinositol 4,5-bisphosphate 3-kinase catalytic subunit alpha isoform; experiment: Inhibition of PI3Kalpha (unknown origin) using PIP2 as substrate after 2 hrs by luminescence assay
[9] = target: Cell division cycle 7-related protein kinase (Homo sapiens, UniProt O00311); experiment: Inhibition of CDC7 (unknown origin)
[10] = target: Serine/threonine-protein kinase mTOR (Rattus norvegicus) (UniProt P42346); experiment: Reversible inhibition of mTOR (unknown origin) assessed as enzyme recovery measured after dilution in presence of ATP relative to untreated control; details: Homo sapiens
[11] = test system: Mus musculus; experiment: In vivo inhibition of mTORC1-mediated phosphorylation of pS6 at (serine 240/244) in human PC3 cells xenografted into athymic nude mouse at 100 mg/kg, po after 8 hrs by Western blotting analysis relative to control; type: functional; details: PC-3, 8 h
Summary of the method: (§2)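 PC-3 cells grown in DMEM with 20% FBS were implanted subcutaneously at 3 × 10^6 cells in ice-cold HBSS into the hindflank of 5−8 week old male nude mice. At tumor size 200−500 mg, mice received a single oral dose of 100 mg/kg. Plasma and tumors were collected at 1, 4, 8, 16, 24 and 32 h. Tumor lysates from each group (n = 5) were pooled. Phospho-proteins were quantified by Western blot and normalized to α-tubulin.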

[12] = Plasma protein binding in mouse at 5 uM; type: ADME, cell-free; details: read-out: PPB (converted)
[13] = target: Serine/threonine-protein kinase Chk1 (Homo sapiens, UniProt O14757); experiment: Inhibition of CHK1 (unknown origin)
Sequence of Serine/threonine-protein kinase Chk1 (O14757 whole entry): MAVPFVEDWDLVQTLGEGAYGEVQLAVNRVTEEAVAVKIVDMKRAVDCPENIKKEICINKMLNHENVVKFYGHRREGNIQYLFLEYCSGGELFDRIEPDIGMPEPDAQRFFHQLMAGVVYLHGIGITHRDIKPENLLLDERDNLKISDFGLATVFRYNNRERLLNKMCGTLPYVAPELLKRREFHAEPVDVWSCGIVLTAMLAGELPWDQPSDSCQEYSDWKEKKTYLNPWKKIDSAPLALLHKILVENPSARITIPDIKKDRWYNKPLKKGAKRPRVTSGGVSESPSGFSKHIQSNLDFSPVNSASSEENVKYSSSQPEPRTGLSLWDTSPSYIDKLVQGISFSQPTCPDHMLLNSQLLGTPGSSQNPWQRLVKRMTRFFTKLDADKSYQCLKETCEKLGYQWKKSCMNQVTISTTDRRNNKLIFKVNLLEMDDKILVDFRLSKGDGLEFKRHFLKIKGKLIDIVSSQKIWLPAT

[14] = target: Cytochrome P450 3A4 (Homo sapiens, UniProt P08684); experiment: Induction of CYP3A4 (unknown origin); type: ADME
Sequence of Cytochrome P450 3A4 (P08684 whole entry): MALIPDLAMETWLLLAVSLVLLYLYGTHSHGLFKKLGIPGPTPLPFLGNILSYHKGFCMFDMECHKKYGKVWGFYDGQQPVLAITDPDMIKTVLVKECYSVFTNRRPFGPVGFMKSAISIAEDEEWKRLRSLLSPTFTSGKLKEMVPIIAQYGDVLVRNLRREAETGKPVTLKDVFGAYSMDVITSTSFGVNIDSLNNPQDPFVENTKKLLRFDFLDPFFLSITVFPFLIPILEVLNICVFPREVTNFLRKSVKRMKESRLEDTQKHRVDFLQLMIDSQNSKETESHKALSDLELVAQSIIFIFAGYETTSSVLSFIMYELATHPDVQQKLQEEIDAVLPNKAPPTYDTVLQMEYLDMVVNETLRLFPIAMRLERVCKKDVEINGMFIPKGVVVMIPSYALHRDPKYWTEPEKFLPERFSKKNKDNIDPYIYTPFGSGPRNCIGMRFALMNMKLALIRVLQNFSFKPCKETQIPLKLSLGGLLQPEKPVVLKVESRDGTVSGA

[15] = test system: Plasma; experiment: Plasma concentration in athymic mouse plasma xenografted with human PC3 cells at 100 mg/kg, po after 32 hrs; type: ADME, organism-based, PC-3; set-up: dose 100 mg/kg, route oral; details: in vivo, BLD = below limit of detection
[16] = Tmax in athymic nude mouse at 10 mg/kg, po; type: ADME, organism-based; set-up: dose 10 mg/kg, route oral; details: in vivo
[17] = test system: Mus musculus; experiment: In vivo inhibition of mTORC1-mediated phosphorylation of p70S6K at […] in human MCF7 cells xenografted into athymic nude mouse at 100 mg/kg, po after 32 hrs by Western blotting analysis relative to control; type: functional; details: MCF7, 32 h; summary of the method: as §1
[18] = target: CDK3/cyclin E (Homo sapiens, UniProt O96020+P24864+Q00526); experiment: Inhibition of CDK3/Cyclin E (unknown origin); type: protein-complex assay
Sequence of CDK3/cyclin E (P24864 whole entry): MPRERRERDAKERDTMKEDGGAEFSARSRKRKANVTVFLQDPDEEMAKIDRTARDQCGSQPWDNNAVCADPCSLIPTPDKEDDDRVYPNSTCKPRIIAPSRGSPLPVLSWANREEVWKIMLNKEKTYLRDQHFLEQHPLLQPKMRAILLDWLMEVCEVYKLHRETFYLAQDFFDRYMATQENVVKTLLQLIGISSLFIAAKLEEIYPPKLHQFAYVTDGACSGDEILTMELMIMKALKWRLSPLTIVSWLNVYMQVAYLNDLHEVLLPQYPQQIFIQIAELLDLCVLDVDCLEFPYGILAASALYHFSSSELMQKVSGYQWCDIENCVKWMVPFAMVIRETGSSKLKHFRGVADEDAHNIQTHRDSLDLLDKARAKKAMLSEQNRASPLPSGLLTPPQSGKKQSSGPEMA
Sequence of CDK3/cyclin E (O96020 whole entry): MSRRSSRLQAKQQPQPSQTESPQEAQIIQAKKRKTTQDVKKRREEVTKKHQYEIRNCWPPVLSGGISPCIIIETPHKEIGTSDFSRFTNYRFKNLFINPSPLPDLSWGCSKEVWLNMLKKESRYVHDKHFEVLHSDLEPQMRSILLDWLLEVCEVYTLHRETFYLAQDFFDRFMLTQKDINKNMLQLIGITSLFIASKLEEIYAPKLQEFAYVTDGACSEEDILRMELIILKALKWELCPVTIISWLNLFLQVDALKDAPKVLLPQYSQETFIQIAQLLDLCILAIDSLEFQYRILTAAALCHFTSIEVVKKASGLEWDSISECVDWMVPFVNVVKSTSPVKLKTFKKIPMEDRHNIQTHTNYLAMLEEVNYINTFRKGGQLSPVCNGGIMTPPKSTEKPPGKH
Sequence of CDK3/cyclin E (Q00526 whole entry): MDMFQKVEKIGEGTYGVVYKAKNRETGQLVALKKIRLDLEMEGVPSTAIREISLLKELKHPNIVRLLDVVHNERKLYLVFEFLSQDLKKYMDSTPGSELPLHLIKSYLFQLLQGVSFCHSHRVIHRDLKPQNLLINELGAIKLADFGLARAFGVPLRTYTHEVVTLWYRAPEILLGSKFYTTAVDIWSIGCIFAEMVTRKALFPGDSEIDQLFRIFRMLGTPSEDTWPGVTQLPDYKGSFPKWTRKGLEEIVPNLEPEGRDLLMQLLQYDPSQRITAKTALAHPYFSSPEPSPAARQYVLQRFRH

[19] = test system: Mus musculus; experiment: In vivo inhibition of mTORC2-mediated phosphorylation of AKT at serine 473 in human MCF7 cells xenografted into athymic nude mouse at 100 mg/kg, po after 8 hrs by Western blotting analysis relative to control; type: functional; details: MCF7, 8 h; summary of the method: as §1
[20] = Cmax in cynomolgus monkey at 3 mg/kg, iv; type: ADME, organism-based, Macaca fascicularis; set-up: dose 3 mg/kg, route intravenous; details: in vivo
Summary of the method: (§3)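 Single-dose PK: female athymic nude mice (10 mg/kg), female CD rats and male beagle dogs (3 mg/kg), male cynomolgus monkeys (3 mg/kg), given iv and by oral gavage. Solution in EPW (5% ethanol/45% PEG400/water), with 1:2 HCl (m/m) for mouse, rat and dog and 1:1.5 HCl (m/m) for monkey. Plasma levels followed over 24 h.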

[21] = Drug uptake in tumor of athymic mouse xenografted with human PC3 cells at 100 mg/kg, po after 8 hrs; type: ADME, organism-based, Neoplasm, PC-3; set-up: dose 100 mg/kg, route oral; details: read-out: Drug uptake
Summary of the method: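 PC-3 cells (3 × 10⁶, passages 10–14, in ice-cold HBSS) were implanted sc in 5–8 week old male nude mice. Tumors of 200–500 mg received a single oral 100 mg/kg dose. Plasma and tumor were collected at 1, 4, 8, 16, 24 and 32 h and homogenized in buffer. Lysates were pooled per group (n = 5), and phospho-proteins were measured by Western blot normalized to α-tubulin.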

[22] = Half life in cynomolgus monkey at 3 mg/kg, iv; type: ADME, organism-based, Macaca fascicularis; set-up: dose 3 mg/kg, route intravenous; details: in vivo; summary of the method: as §3
[23] = test system: Mus musculus; experiment: In vivo inhibition of mTORC1-mediated phosphorylation of p70S6K at […] in human MCF7 cells xenografted into athymic nude mouse at 100 mg/kg, po after 16 hrs by Western blotting analysis relative to control; type: functional; details: MCF7, 16 h; summary of the method: as §1
[24] = Half life in Beagle dog at 3 mg/kg, iv; type: ADME, organism-based, Canis lupus familiaris; set-up: dose 3 mg/kg, route intravenous; details: in vivo; summary of the method: as §3
[25] = AUC (0 to infinity) in Beagle dog at 3 mg/kg, po; type: ADME, organism-based, Canis lupus familiaris; set-up: time infinity, dose 3 mg/kg, route oral; details: plasma; summary of the method: as §3
[26] = test system: Mus musculus; experiment: In vivo inhibition of mTORC1-mediated phosphorylation of p70S6K at […] in human PC3 cells xenografted into athymic nude mouse at 100 mg/kg, po after 16 hrs by Western blotting analysis relative to control; type: functional; details: PC-3, 16 h; summary of the method: as §2
[27] = test system: Mus musculus; experiment: Inhibition of mTORC2-mediated phosphorylation of AKT at serine 473 in human PC3 cells xenografted into athymic nude mouse at 100 mg/kg, po after 1 hr by Western blotting analysis relative to control; type: functional; details: PC-3, 1 h
Summary of the method: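 PC-3 cells (3 × 10^6, in ice-cold HBSS) were implanted subcutaneously in the hindflank of 5–8 week old male nude mice. At 200–500 mg tumour size, mice received a single oral dose. Tumours were collected at set times after dosing, homogenised and pooled per group (n=5). pAKT S473 was measured by Western blot and normalised to α-tubulin.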

[28] = test system: Mus musculus; experiment: In vivo inhibition of mTORC1-mediated phosphorylation of 4EBP1 at ([…]) in human MCF7 cells xenografted into athymic nude mouse at 100 mg/kg, po after 32 hrs by Western blotting analysis relative to control; type: functional; details: MCF7, 32 h

SMILES: Cc1c(C(=O)N2CCOc3ccc(-c4ccc(N)nc4)cc3C2)ccc(S(C)(=O)=O)c1F
- Vd [1]: 1.27 L/kg
- inhibition in vivo at 100 mg/kg [2]: 6%
- IC50 [3]: > 3.5 µM
- IC50 [4]: > 3.5 µM
- IC50 [5]: > 5 µM
- IC50 [6]: > 3 µM
- IC50 [7]: > 3.5 µM
- IC50 [8]: > 3 µM
- IC50 [9]: > 3.5 µM
- inhibition [10]: inactive
- inhibition in vivo at 100 mg/kg [11]: 91%
- fraction unbound at 5 µM [12]: 0.16
- IC50 [13]: > 3.5 µM
- Activity [14]: 50 µM
- Cp [15]: BLD
- Tmax [16]: 30 min
- inhibition in vivo at 100 mg/kg [17]: 2%
- IC50 [18]: > 10 µM
- inhibition in vivo at 100 mg/kg [19]: 89%
- Cmax [20]: 0.95 µM
- concentration at 8 h [21]: 25.5 µM
- half-life [22]: 51.6 min
- inhibition in vivo at 100 mg/kg [23]: 41%
- half-life [24]: 367 min
- AUC(0-inf) [25]: 7.66 µM·h
- inhibition in vivo at 100 mg/kg [26]: 66%
- inhibition in vivo at 100 mg/kg [27]: 88%
- inhibition in vivo at 100 mg/kg [28]: 3%
